FID counter: compounds displacing fluorescent DNA intercalator, primary screen, artefact control for HCV NS3 helicase inhibitor project, biochemical, FID fluorescence; DNA fluorescent intercalator displacement; inhibition, % at 7.9 µM; 290,000 tested, 0.17% active; in the data active = inhibition above about 37%;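 also: higher means more ethidium bromide displaced from hairpin DNA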
TRPC6 inhibitor: mouse TRPC6 channel inhibitors, primary screen, cell-based, HEK293, membrane potential dye | Short transient receptor potential channel 6 (Mus musculus), Q61143 | ACh-evoked depolarization; active compounds read low | B-score at 10 µM | 310,000 tested, 1.1% active;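 active = B-score under library mean minus 3 SD, initial fluorescence not abnormally high, positive integrated signal ratio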;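 also: B-score derived from integrated fluorescence ratio over the kinetic read; more negative B-score means stronger inhibition of depolarization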
TRPC6 act: mouse TRPC6 channel activators, primary screen, cell-based, HEK293, membrane potential dye; B-score at 10 µM; Short transient receptor potential channel 6 (Mus musculus), Q61143; HEK293-TRPC6 membrane potential dye fluorescence; active compounds read high; 310,000 tested, 0.13% active; AID 2550, 2010;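 active = B-score of the integrated fluorescence ratio above library mean plus 3 SD, and starting fluorescence ratio within library mean plus 5 SD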;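 also: higher score means more depolarization so channel activation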
TRPC4 PAM: positive allosteric modulators of TRPC4, primary screen, cell-based, mouse TRPC4beta, HEK293 mu-opioid, Fluo-4 calcium. DAMGO EC20, Fluo-4 Ca2+ flux; active compounds read high. B-score at 10 µM. 310,000 tested, 0.42% active;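 active = B-score of calcium response area above 5 SD of library B-scores, with initial fluorescence ratio within 5 SD of library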
Target sequence (Q9QUQ5 whole entry, looked up): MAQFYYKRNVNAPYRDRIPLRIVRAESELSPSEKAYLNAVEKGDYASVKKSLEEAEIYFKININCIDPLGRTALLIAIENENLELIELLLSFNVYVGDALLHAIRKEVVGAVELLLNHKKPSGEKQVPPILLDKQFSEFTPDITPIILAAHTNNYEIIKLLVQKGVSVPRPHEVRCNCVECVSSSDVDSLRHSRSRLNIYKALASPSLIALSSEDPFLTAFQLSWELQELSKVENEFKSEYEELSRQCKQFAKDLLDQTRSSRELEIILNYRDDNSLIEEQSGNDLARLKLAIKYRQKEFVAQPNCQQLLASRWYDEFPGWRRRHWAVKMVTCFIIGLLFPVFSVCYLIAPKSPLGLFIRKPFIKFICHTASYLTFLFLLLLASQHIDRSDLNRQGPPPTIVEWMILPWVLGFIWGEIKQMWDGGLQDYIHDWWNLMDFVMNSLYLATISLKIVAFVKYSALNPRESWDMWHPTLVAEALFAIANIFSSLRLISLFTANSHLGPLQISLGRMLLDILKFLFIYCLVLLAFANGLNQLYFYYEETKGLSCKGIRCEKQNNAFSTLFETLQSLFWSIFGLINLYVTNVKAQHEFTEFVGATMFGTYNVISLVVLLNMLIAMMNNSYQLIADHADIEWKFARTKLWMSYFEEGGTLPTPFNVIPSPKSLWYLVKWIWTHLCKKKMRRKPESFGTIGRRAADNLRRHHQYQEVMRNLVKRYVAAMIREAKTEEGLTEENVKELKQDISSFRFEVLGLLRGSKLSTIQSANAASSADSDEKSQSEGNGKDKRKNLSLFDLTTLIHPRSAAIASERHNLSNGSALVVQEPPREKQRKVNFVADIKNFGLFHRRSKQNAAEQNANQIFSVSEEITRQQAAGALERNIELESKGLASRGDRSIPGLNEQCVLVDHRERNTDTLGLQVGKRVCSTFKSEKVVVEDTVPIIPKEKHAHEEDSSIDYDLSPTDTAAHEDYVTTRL
TRPC4 block: inhibitors of mouse TRPC4 channel, primary screen, Fluo4 calcium, HEK293 TRPC4beta/mu-opioid cells; Short transient receptor potential channel 4 (Mus musculus), Q9QUQ5; DAMGO-evoked Fluo4 calcium flux; active compounds read low; AID 2247, 2010; 300,000 tested, 0.39% active; B-score at 10 µM;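 active = B-score over 3 SD under the library average, no early fluorescence shift, positive overall ratio signal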
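Assay system: HEK293 cells with stable TRPC4beta plus mu-opioid receptor expression; Probe or stimulus: DAMGO in two steps, submaximal then maximal; Dosing: single-point compound dosing; Measured by: Fluo4 calcium-dye fluorescence, kinetic read; Read-out basis: B score from integrated Fluo4 fluorescence ratio.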
TRPC4 agonist: activators of mouse TRPC4 channel, primary screen, Fluo4 calcium, HEK293 TRPC4beta/mu-opioid cells. Short transient receptor potential channel 4 (Mus musculus), Q9QUQ5. Fluo4 calcium fluorescence; active compounds read high. B-score at 10 µM. 310,000 tested, 0.49% active. AID 2237, 2010;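 active = B-score above 5 SD of library B-scores, and initial fluorescence ratio not above library mean plus 5 SD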;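 also: positive B-score marks a calcium rise read as TRPC4 activation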
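System – HEK293 cells stably co-expressing mouse TRPC4beta and mu-opioid receptor · Signal – Fluo4 calcium-sensitive dye fluorescence, kinetic, 1 Hz baseline · Benchmarks – buffer (low) and maximal DAMGO (high) · Read-out – B score of integrated fluorescence ratio per well · Incubation – dye loading 45 min room temperature, 110 s kinetic read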
TRPC4 sel inh 2: mouse TRPC4 off-target activity of TRPC6 inhibitors, second screen | shares compounds with TRPC6 inhibitor | HEK293 TRPC4/MOR, membrane potential dye fluorescence; channel activated by saturating DAMGO dose | inhibition, % at 10 µM | 920 tested, 42% active | AID 2776;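 active = compounds whose fluorescence signal differed from control wells by over 3 SD, either direction, in both duplicate plates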
TRPC4 spec: mouse TRPC4 modulation by TRPC6 hits, confirmation, selectivity assay for TRPC6 inhibitor project, cell-based, HEK293 TRPC4/mu-opioid, membrane potential dye; shares compounds with TRPC6 inhibitor; membrane potential fluorescence; activity change, negative = inhibition, % at 10 µM; 920 tested, 61% active; AID 2777, 2010;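 active = rise or fall in signal beyond 3 SD of buffer-only wells in both replicate plates, either sign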;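 also: integrated kinetic ratio of fluorescence range over baseline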
HEK293 MPD ctr 2-1: nonspecific membrane potential effects, parental HEK293, confirmation, counter-screen for TRPC6 inhibitor project, cell-based, second counter screen; shares compounds with TRPC6 inhibitor; parental HEK293 membrane potential dye fluorescence; maximal acetylcholine challenge after compound addition; signal change vs control, % at 10 µM; 920 tested, 31% active;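 active = membrane potential signal moving either way by over 3 SD of the maximum-effect control, in both duplicate plates, meaning non-specific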
HEK293 MPD ctr-1: membrane potential modulation in parental HEK293, confirmation, counter-screen for TRPC6 inhibitor project, cell-based | shares compounds with TRPC6 inhibitor | parental HEK293 membrane potential dye fluorescence | membrane potential signal change, % at 10 µM | 920 tested, 60% active | AID 2780, 2010;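 active = membrane potential signal shifting up or down by more than 3 SD of buffer-only wells, on both duplicate plates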
HEK293 MPD ctr-2: parental HEK293 membrane potential modulation, confirmation, counter-screen for TRPC6 modulator project, cell-based; shares compounds with TRPC6 inhibitor; membrane potential dye fluorescence; membrane potential signal change, % at 10 µM; 2,400 tested, 51% active;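 active = membrane potential signal moves up or down beyond 5 SD from buffer-only wells, on both duplicate plates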
HEK293 MPD ctr 2-2: parental HEK293 nonspecific activity of TRPC6 modulators, second screen; shares compounds with TRPC6 inhibitor; membrane potential dye fluorescence; after compound, maximal acetylcholine stimulation; inhibition, % at 10 µM; 2,400 tested, 14% active; AID 488926;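 active = membrane potential signal drops by more than 5 SD from the mean control signal, in both duplicate plates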
TRPC4 ctr mod: TRPC4 modulation by TRPC6 hit compounds, confirmation, selectivity assay for TRPC6 modulator project, cell-based, HEK293 TRPC4/mu-opioid, membrane potential dye, mouse; shares compounds with TRPC6 inhibitor; membrane potential fluorescence; percent change from control (negative = decrease, positive = increase), % at 10 µM; 2,400 tested, 69% active; AID 488927, 2010;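 active = membrane potential signal moved up or down beyond 5 SD of buffer control wells, in both duplicate plates, actives on both sides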
TRPC4/MOR inh 2: second check of whether TRPC6 modulators also affect mouse TRPC4 | shares compounds with TRPC6 inhibitor | HEK293 TRPC4/mu-opioid, membrane potential dye fluorescence; stimulated with maximal-effect DAMGO | inhibition, % at 10 µM | 2,400 tested, 55% active | AID 488928;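 active = drop in membrane potential signal beyond 5 SD of the control wells in both duplicate plates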;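 also: TRPC4 counter screen for TRPC6 hits run under conditions tuned for TRPC6 not TRPC4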
TRPC6 block conf: mouse TRPC6 channel inhibitors, confirmation, HEK293 cells, membrane potential dye, duplicate; shares compounds with TRPC6 inhibitor; ACh-evoked depolarization; inhibition, % at 10 µM; 3,300 tested, 43% active; AID 488960, 2010;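 active = fluorescence ratio falls more than 5 SD below the full-stimulation control mean, in both duplicate runs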;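 also: integrated fluorescence ratio of peak minus minimum over baseline after agonist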
TRPC6 act confirm: mouse TRPC6 channel activators, confirmation, HEK293 cells, membrane potential dye, duplicate. 2,800 tested, 11% active. shares compounds with TRPC6 inhibitor. activation, % at 10 µM. AID 488961, 2010. HEK293-TRPC6 membrane potential dye fluorescence, FDSS;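 active = ratio signal rise beyond 5 SD above unstimulated control wells' mean, seen in both duplicate runs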
Of the large screens only hits and unclear results are named; the others gave an inactive call (follow-up assays come after a bar, where shown). Hits are enriched below; roughly 2.3% of the tested compounds scored in any of these assays.

OC(C#CCN1CCCCCC1)(c1ccccc1)c1cccnc1 (configuration not stated)	TRPC6 inhibitor -7.28 | TRPC4 sel inh 2 inactive | TRPC4 spec 3.4% | HEK293 MPD ctr 2-1 8.5% | HEK293 MPD ctr-1 4.8% | TRPC6 block conf 63.4%
Cc1ccc(NC(=O)c2nc(S(=O)(=O)Cc3ccccc3C)ncc2Cl)cc1C	none
Cc1nnc(C)c2c(C)n(-c3ccccc3)c(C)c12	TRPC6 inhibitor -5 | HEK293 MPD ctr-2 -127% | HEK293 MPD ctr 2-2 inactive | TRPC4 ctr mod -22% | TRPC4/MOR inh 2 50% | TRPC6 block conf 45% | TRPC6 act confirm inactive
CCOc1ccc(N(CC(=O)Nc2c(C)n(C)n(-c3ccccc3)c2=O)S(=O)(=O)c2ccc(F)cc2)cc1	none
CCc1cccc(C)c1NC(=O)C1CCCN1C(=O)NCc1ccccc1 (configuration not stated)	none
COCCn1c(SCC(=O)N(C(C)C)C(C)C)nnc1-c1cc2ccccc2cc1O	TRPC6 inhibitor -5.12 | HEK293 MPD ctr-2 inactive | HEK293 MPD ctr 2-2 inactive | TRPC4 ctr mod inactive | TRPC4/MOR inh 2 inactive | TRPC6 block conf 42.5%
Cc1nn2c(NCCCN(C)C)c3c(nc2c1-c1ccccc1)CCCC3	TRPC6 inhibitor -6.77 | TRPC4 sel inh 2 72.5% | TRPC4 spec -19.1% | HEK293 MPD ctr 2-1 inactive | HEK293 MPD ctr-1 -296.5% | TRPC6 block conf 63.0% | TRPC6 act confirm inactive
O=[N+]([O-])c1cccc(N(CC(O)CN2CCCCC2)S(=O)(=O)c2ccccc2)c1 (configuration not stated)	none
CCOC(=O)N1CCN(C(=O)CN(c2cc(Cl)ccc2OC)S(=O)(=O)c2ccccc2)CC1	TRPC6 inhibitor -7.89 | TRPC4 sel inh 2 inactive | TRPC4 spec 7.5% | HEK293 MPD ctr 2-1 inactive | HEK293 MPD ctr-1 3.1% | TRPC6 block conf inactive | TRPC6 act confirm inactive
COc1ccc(C(=O)NCC(c2ccc3c(c2)OCO3)N2CCN(c3ccc(OC)cc3)CC2)cc1 (configuration not stated)	none (no result: FID counter)
C=CCOC(=O)C1=C(C)OC(N)=C(C#N)C1c1ccc2c(c1)OCO2 (configuration not stated)	none
CCOC(=O)N1CCN(C(=O)c2ccccc2Oc2ccccc2)CC1	TRPC6 inhibitor -6.1 | HEK293 MPD ctr-2 94% | HEK293 MPD ctr 2-2 inactive | TRPC4 ctr mod 26% | TRPC4/MOR inh 2 inactive | TRPC6 block conf 67%
CCOC(=O)N1CCN(c2ncc(C(F)(F)F)cc2Cl)CC1	none
CCOc1ccc(-n2c(-c3ccccc3)c[n+]3c2CCC3)cc1	TRPC6 inhibitor -6.3 | HEK293 MPD ctr-2 -58% | HEK293 MPD ctr 2-2 62% | TRPC4 ctr mod -13% | TRPC4/MOR inh 2 30% | TRPC6 block conf 45% | TRPC6 act confirm inactive
Cc1c(C(=O)CN2CCCC(C)(C)C2)c2ccccc2n1C	none
Cc1nc(S/C(=C/c2ccc(-c3ccc(Cl)cc3)o2)C(=O)O)n[nH]1	none
CN(C)CCCn1c(SCC(=O)Nc2sc3c(c2C#N)CCCC3)nnc1-c1ccncc1	TRPC6 act 16.3 | HEK293 MPD ctr-2 187.0% | HEK293 MPD ctr 2-2 inactive | TRPC4 ctr mod 27.5% | TRPC4/MOR inh 2 inactive | TRPC6 block conf inactive | TRPC6 act confirm 76.5%
COc1cccc(CN2CC(C(=O)NCCN3CCOCC3)CCC2=O)c1 (configuration not stated)	none
COCCNC(=O)CN(Cc1ccccc1)C(=O)CCC(=O)Nc1nccs1	none
CCCCn1c(=NC(=O)c2ccco2)c(C(=O)OCC)cc2c(=O)n3ccccc3nc21	TRPC6 inhibitor -5.8 | HEK293 MPD ctr-2 inactive | HEK293 MPD ctr 2-2 inactive | TRPC4 ctr mod inactive | TRPC4/MOR inh 2 inactive | TRPC6 block conf inactive | TRPC6 act confirm inactive
CCc1ccc(/C=C2/SC(=S)N(CCC(=O)NCCCN3CCOCC3)C2=O)cc1	TRPC6 inhibitor -5.76 | HEK293 MPD ctr-2 inactive | HEK293 MPD ctr 2-2 inactive | TRPC4 ctr mod inactive | TRPC4/MOR inh 2 45.0% | TRPC6 block conf 39.0% | TRPC6 act confirm inactive
Cc1ccc(NC(=O)CCOc2ccccc2C)cc1C	none
CCCn1nc([N+](=O)[O-])c(C(C#N)c2nc3ccccc3o2)c(Cl)c1=O (configuration not stated)	TRPC6 inhibitor -7.93, TRPC4 block -5 | HEK293 MPD ctr-2 -217.0% | HEK293 MPD ctr 2-2 inactive | TRPC4 ctr mod -46.0% | TRPC4/MOR inh 2 81.0% | TRPC6 block conf 68.5% | TRPC6 act confirm inactive
